Tests used:
Trypanosoma brucei [1] = assay: Antiparasite activity against Trypanosoma brucei 427 assessed as growth inhibition incubated for 48 hrs by PrestoBlue based fluorescence assay; assay type: functional, organism-based; settings: Trypanosoma brucei, 427, 48 h
Trypanosoma cruzi [2] = assay: Antiparasite activity against Trypanosoma cruzi Tulahuen expressing beta-galactosidase assessed as growth inhibition incubated for 96 hrs by CPRG dye based assay; assay type: functional, organism-based
Leishmania major [3] = assay: Antiparasite activity against Leishmania major promastigotes assessed as growth inhibition incubated for 44 hrs by alamar blue dye based fluorescence assay; assay type: functional, organism-based
Leishmania major [4] = assay: Antiparasite activity against luciferase-expressing Leishmania major amastigotes isolated from infected in mouse RAW264.7 cells assessed as growth inhibition incubated for 96 hrs by luciferase reporter gene assay; assay type: functional, organism-based; settings: RAW264.7, 96 h
Plasmodium falciparum [5] = assay: Antiparasite activity against Plasmodium falciparum D6 assessed as growth inhibition incubated for 72 hrs by SYBR green fluorescence assay; assay type: functional, organism-based; settings: D6, 72 h
[6] = Toxicity against human HepG2 cells incubated for 48 hrs by MTT assay; assay type: cell-based; settings: read-out: TC50
Plasmodium falciparum [7] = assay: Antiparasite activity against drug resistant Plasmodium falciparum W2 assessed as growth inhibition incubated for 72 hrs by SYBR green fluorescence assay; assay type: functional, organism-based; settings: W2, 72 h
Plasmodium falciparum [8] = assay: Antiparasite activity against drug resistant Plasmodium falciparum C235 assessed as growth inhibition incubated for 72 hrs by SYBR green fluorescence assay; assay type: functional, organism-based; settings: C235, 72 h
[9] = Protein binding in plasma (unknown origin) assessed as fraction unbound; assay type: ADME, cell-free
Hepatocyte = assay: Intrinsic clearance in rat hepatocytes assessed per 10^6 cells; assay type: ADME, cell-based
Trypanosoma cruzi [10] = assay: Antiparasite activity against Trypanosoma cruzi Tulahuen expressing beta-galactosidase assessed as growth inhibition at 10 uM incubated for 96 hrs by CPRG dye based assay; assay type: functional; settings: read-out: GI
Trypanosoma brucei [11] = assay: Antiparasite activity against Trypanosoma brucei 427 assessed as growth inhibition at 5 uM incubated for 48 hrs by PrestoBlue based fluorescence assay; assay type: functional; settings: Trypanosoma brucei, 427, 48 h; read-out: GI
[12] = Aqueous solubility of the compound; assay type: physicochemical; settings: buffer
Method in brief: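 Aqueous solubility measured as thermodynamic solubility.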

Row | Compound | EC50 (Trypanosoma brucei [1]) [µM] | EC50 (Trypanosoma cruzi [2]) [µM] | EC50 (Leishmania major [3]) [µM] | EC50 (Leishmania major [4]) [µM] | EC50 (Plasmodium falciparum [5]) [µM] | CC50 at 48 h [6] [µM] | EC50 (Plasmodium falciparum [7]) [µM] | EC50 (Plasmodium falciparum [8]) [µM] | Fu [9] [%] | CLH (Hepatocyte) [µL/min] | inhibition of growth at 10 µM (Trypanosoma cruzi [10]) [%] | inhibition of growth at 5 µM (Trypanosoma brucei [11]) [%] | solubility [12] [µM]
1 | CN1CCCN(S(=O)(=O)c2ccc(-c3ccc4ncc(C#N)c(Nc5ccc(OCc6cccc(F)c6)c(Cl)c5)c4c3)cc2)CC1 | 0.35 | 0.09 | 0.92 | 1.6 | 0.047 | > 15 | 0.1 | 0.066 | < 1 | 37.95 |  |  | 
2 | CN1CCN(S(=O)(=O)c2ccc(-c3ccc4ncnc(Nc5ccc(OCc6cccc(F)c6)c(Cl)c5)c4c3)cc2)CC1 |  |  | 2.8 | 1.6 | 0.027 | > 15 |  |  |  |  | 60 |  | 
3 | N#Cc1cnc2ccc(-c3cccc(N4CCOCC4)c3)cc2c1Nc1ccc(OCc2cccc(F)c2)c(Cl)c1 |  | > 50 | > 15 | > 15 | 0.48 | > 15 | 1 | 0.73 |  |  |  | 49 | 
4 | N#Cc1cnc2ccc(-c3ccc(S(=O)(=O)N4CCOCC4)cc3)cc2c1Nc1ccc(OCc2ccccc2)c(Cl)c1 |  | > 50 | > 15 | > 15 | 0.28 | > 15 | 0.58 | 0.41 |  |  |  | 33 | 
5 | Fc1cccc(COc2ccc(Nc3nccc4cc(-c5cccc(N6CCOCC6)c5)ccc34)cc2Cl)c1 |  | > 50 | > 15 | 2.2 | 2.8 | > 28 | 19 | 4.7 |  |  |  | 12 | 
6 | CN1CCN(S(=O)(=O)c2ccc(-c3ccc4c(Nc5ccc(OCc6cccc(F)c6)c(Cl)c5)ccnc4c3)cc2)CC1 | 0.079 | 0.73 | 1 | 1.6 | 0.019 | > 4 | 0.042 | 0.039 | < 1 |  |  |  | 
7 | Fc1cccc(COc2ccc(Nc3ncnc4ccc(-c5cccc(N6CCOCC6)c5)cc34)cc2Cl)c1 | 0.042 | 1.8 | 3 | 8 | 0.23 | > 15 |  |  | < 1 |  |  |  | < 1
8 | O=S(=O)(c1ccc(-c2ccc3ncnc(Nc4ccc(OCc5ccccc5)c(Cl)c4)c3c2)cc1)N1CCOCC1 | 1.4 |  | 0.5 | > 15 | 0.26 | > 15 |  |  |  |  | 9.5 |  | 
9 | N#Cc1cnc2ccc(-c3ccc(S(=O)(=O)N4CCOCC4)cc3)cc2c1Nc1ccc(OCc2cccc(F)c2)c(Cl)c1 |  | > 50 | > 15 | > 15 | 0.16 | > 15 | 0.3 | 0.24 |  |  |  | 15 | 
10 | CN1CCCN(S(=O)(=O)c2ccc(-c3ccc4c(Nc5ccc(OCc6cccc(F)c6)c(Cl)c5)cnnc4c3)cc2)CC1 | 0.21 | 49 | 6.4 | 0.24 | 0.003 | 15 | 0.013 | 0.005 | < 1 | 36.72 |  |  | < 1
11 | Fc1cccc(COc2ccc(Nc3nccc4ccc(-c5cccc(N6CCOCC6)c5)cc34)cc2Cl)c1 |  | > 50 | > 15 | 6 | 2.6 | > 28 | 19 | 6.1 |  |  |  | 0.1 | 
12 | Fc1cccc(COc2ccc(Nc3cnnc4cc(-c5cccc(N6CCOCC6)c5)ccc34)cc2Cl)c1 | 0.89 | 45 | 9.8 | > 15 | 0.2 | 11 | 0.23 | 0.41 |  |  |  |  | 
13 | CN1CCN(S(=O)(=O)c2ccc(-c3ccc4nncc(Nc5ccc(OCc6cccc(F)c6)c(Cl)c5)c4c3)cc2)CC1 | 0.98 | > 50 | > 15 | 1.9 | 0.13 | > 15 | 0.29 | 0.14 |  |  |  |  | 
14 | O=S(=O)(c1ccc(-c2ccc3ccnc(Nc4ccc(OCc5ccccc5)c(Cl)c4)c3c2)cc1)N1CCOCC1 | > 2.5 | > 50 | > 15 | > 15 | 0.87 | > 25 | 5.5 | 4 |  |  |  |  | 
15 | CN1CCCN(S(=O)(=O)c2ccc(-c3ccc4cnnc(Nc5ccc(OCc6cccc(F)c6)c(Cl)c5)c4c3)cc2)CC1 | 0.62 | 17 | > 15 | 5.6 | 0.094 | 14 | 0.25 | 0.18 |  |  |  |  | 
16 | O=S(=O)(c1ccc(-c2ccc3c(Nc4ccc(OCc5ccccc5)c(Cl)c4)nncc3c2)cc1)N1CCOCC1 | 0.99 | > 50 | > 15 | > 15 | 0.11 | > 15 | 0.35 | 0.17 |  |  |  |  | 
17 | O=S(=O)(c1ccc(-c2ccc3nccc(Nc4ccc(OCc5ccccc5)c(Cl)c4)c3c2)cc1)N1CCOCC1 | 2.1 | 49 | 0.2 | 3.4 | 0.032 | > 5 | 0.11 | 0.054 | < 1 | 13.93 |  |  | < 1
18 | CN1CCN(S(=O)(=O)c2ccc(-c3ccc4nccc(Nc5ccc(OCc6cccc(F)c6)c(Cl)c5)c4c3)cc2)CC1 | 0.46 | 5.3 | 0.6 | 2 | > 16 | 6.4 | > 16 | > 16 |  |  |  |  | 
19 | CN1CCN(S(=O)(=O)c2ccc(-c3ccc4ncc(C#N)c(Nc5ccc(OCc6cccc(F)c6)c(Cl)c5)c4c3)cc2)CC1 | 1.1 | > 50 | > 15 | > 15 | 0.082 | > 15 | 0.2 | 0.11 |  |  |  |  | 

From ChEMBL document CHEMBL3588845, “Protozoan Parasite Growth Inhibitors Discovered by Cross-Screening Yield Potent Scaffolds for Lead Discovery” (J Med Chem, 2015)
